Measurements: article PMC10583827 (RSC Medicinal Chemistry, 2023)
Where “and” joins values, the source holds several entries; their conditions need not be identical. Equal entries are not always repeated. Entries after “also recorded” stand apart in the source; their conditions may differ.

How the values were obtained:
[1] = Host macrophage cytotoxicity, resazurin assay; format: cell-based; details: human, PMA-differentiated THP-1 cells (macrophages)
[2] = Cyclic voltammetry; format: physicochemical; details: acetonitrile; for ipa/ipc, ratio of anodic to cathodic current / ΔEp, wave potential separation (Epa − Epc): scan rate 100 mV s−1; for E1/2, half wave potential (E1/2 = (Epa + Epc)/2) / Epa, anodic wave potential / Epc, cathodic wave potential: scan rate 100 mV s−1, V vs. Ag/AgCl
Procedure, shortened: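 Test compound at 0.5 mM in anhydrous acetonitrile with 0.1 M […] as background electrolyte. Three-electrode cell: glassy carbon working, Pt wire counter, Ag/AgCl reference. Scanned from −1.7 to +1.0 V at 100 mV s−1 with a 20 mV E step, 6 cycles per compound, at 25 °C. Half-wave potentials were taken from the voltammograms.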

[3] = system: Vero cells; experiment: General/basal cytotoxicity, resazurin assay
[4] = system: L. donovani strain 9515 amastigotes; experiment: Intramacrophage antileishmanial assay; format: cell-based, Leishmania donovani; details: antimonial-resistant L. donovani; activity retained 72 hours post lysis
[5] = system: L. major strain IR173 amastigotes; experiment: Intramacrophage antileishmanial assay; format: cell-based, Leishmania major; details: activity retained 72 hours post macrophage lysis
[6] = historical data ref 35; cited from earlier work

Row | Structure (SMILES) | ipa/ipc, ratio of anodic to cathodic current [2] | ΔEp, wave potential separation (Epa − Epc) [2] | E1/2, half wave potential (E1/2 = (Epa + Epc)/2) [2] | Epa, anodic wave potential [2] | Epc, cathodic wave potential [2] | IC50 at 72 h [1] | Toxicity to mammalian cells, class in words [3] | Cidal anti-amastigote activity against L. donovani [4] | Cidal anti-amastigote activity against L. major [5] | E1/2, half wave potential [6]
1 | O=[N+]([O-])c1ccc(/C=N/N=C/c2ccccc2)o1 [1a, (1E,2E)-1-Benzylidene-2-[(5-nitrofuran-2-yl)methylene]hydrazine] | 1.016 | 0.24 V | −0.88 V | −0.76 V | −1.00 V | > 100 µM |  |  |  | 
2 | O=[N+]([O-])c1ccc(/C=N/N=C/c2ccccc2)s1 [1b, (1E,2E)-1-Benzylidene-2-[(5-nitrothiophen-2-yl)methylene]hydrazine] | 1.032 | 0.22 V | −0.95 V | −0.84 V | −1.06 V | > 100 µM | moderate toxicity | cidal |  | 
3 | O=[N+]([O-])c1ccc(/C=N/N=C/c2ccc(F)cc2)o1 [2a, (1E,2E)-1-(4-Fluorobenzylidene)-2-[(5-nitrofuran-2-yl)methylene]hydrazine] | 0.990 | 0.28 V | −0.92 V | −0.78 V | −1.06 V |  |  |  | cidal | 
4 | O=[N+]([O-])c1ccc(/C=N/N=C/c2ccc(F)cc2)s1 [2b, (1E,2E)-1-(4-Fluorobenzylidene)-2-[(5-nitrothiophen-2-yl)methylene]hydrazine] | 1.022 | 0.22 V | −0.89 V | −0.78 V | −1.00 V | > 100 µM | low toxicity |  |  | 
5 | O=[N+]([O-])c1ccc(/C=N/N=C/c2ccc(Cl)cc2)o1 [3a, (1E,2E)-1-(4-Chlorobenzylidene)-2-[(5-nitrofuran-2-yl)methylene]hydrazine] | 0.967 | 0.28 V | −0.94 V | −0.80 V | −1.08 V | > 100 µM | low toxicity; also recorded: non-toxic |  | cidal | 
6 | O=[N+]([O-])c1ccc(/C=N/N=C/c2ccc(Cl)cc2)s1 [3b, (1E,2E)-1-(4-Chlorobenzylidene)-2-[(5-nitrothiophen-2-yl)methylene]hydrazine] | 0.889 | 0.22 V | −0.85 V | −0.74 V | −0.96 V |  |  |  |  | 
7 | O=[N+]([O-])c1ccc(/C=N/N=C/c2ccc(Br)cc2)o1 [4a, (1E,2E)-1-(4-Bromobenzylidene)-2-[(5-nitrofuran-2-yl)methylene]hydrazine] | 0.891 | 0.26 V | −0.93 V | −0.80 V | −1.06 V | > 100 µM | low toxicity; also recorded: non-toxic | cidal | cidal | 
8 | O=[N+]([O-])c1ccc(/C=N/N=C/c2ccc(Br)cc2)s1 [4b, (1E,2E)-1-(4-Bromobenzylidene)-2-[(5-nitrothiophen-2-yl)methylene]hydrazine] | 0.961 | 0.24 V | −0.92 V | −0.80 V | −1.04 V |  |  |  |  | 
9 | O=[N+]([O-])c1ccc(/C=N/N=C/c2ccc(OCc3ccccc3)cc2)s1 [7b, (1E,2E)-1-[4-(Benzyloxy)benzylidene]-2-[(5-nitrothiophen-2-yl)methylene]hydrazine] |  |  |  |  |  | > 100 µM | low toxicity |  |  | 
10 | O=C(Cn1ccnc1[N+](=O)[O-])NCc1ccccc1 [Bzn, benznidazole, reference compound] |  |  |  |  |  | > 100 µM |  |  |  | 
11 | O=Cc1ccc([N+](=O)[O-])o1 [NFA, 5-nitro-2-furaldehyde, reference compound] | 0.967 | 0.28 V | −0.88 V | −0.74 V | −1.02 V |  |  |  |  | 
12 | NC(=O)N/N=C/c1ccc([N+](=O)[O-])o1 [NFZ, nitrofurazone, reference compound] |  |  |  |  |  | > 100 µM |  |  |  | 
13 | O=Cc1ccc([N+](=O)[O-])s1 [NTA, 5-nitrothiophene-2-carboxaldehyde, reference compound] | 0.755 | 0.20 V | −0.96 V | −0.86 V | −1.06 V |  |  |  |  | 
14 | CC1CS(=O)(=O)CCN1/N=C/c1ccc([N+](=O)[O-])o1 (stereo not drawn) [NTX, Nifurtimox] |  |  |  |  |  |  |  |  |  | −0.88 V and −0.88 ^g V

More lines, main results first:

Row | ipa/ipc, ratio of anodic to cathodic current [2] | ΔEp, wave potential separation (Epa − Epc) [2] | E1/2, half wave potential (E1/2 = (Epa + Epc)/2) [2] | Epa, anodic wave potential [2] | Epc, cathodic wave potential [2] | Structure (SMILES) | IC50 at 72 h [1] | Toxicity to mammalian cells, class in words [3] | Cidal anti-amastigote activity against L. donovani [4] | Cidal anti-amastigote activity against L. major [5] | E1/2, half wave potential [6]
15 | 1.007 | 0.24 V | −0.94 V | −0.82 V | −1.06 V | Cc1ccc(/C=N/N=C/c2ccc([N+](=O)[O-])o2)cc1 [5a, (1E,2E)-1-(4-Methylbenzylidene)-2-[(5-nitrofuran-2-yl)methylene]hydrazine] | > 100 µM | low toxicity |  |  | 
16 | 1.000 | 0.24 V | −0.90 V | −0.78 V | −1.02 V | Cc1ccc(/C=N/N=C/c2ccc([N+](=O)[O-])s2)cc1 [5b, (1E,2E)-1-(4-Methylbenzylidene)-2-[(5-nitrothiophen-2-yl)methylene]hydrazine] |  |  |  |  | 
17 | 0.965 | 0.34 V | −0.85 V | −0.68 V | −1.02 V | COc1ccc(/C=N/N=C/c2ccc([N+](=O)[O-])o2)cc1 [6a, (1E,2E)-1-(4-Methoxybenzylidene)-2-[(5-nitrofuran-2-yl)methylene]hydrazine] | > 100 µM |  | cidal |  | 
18 | 0.990 | 0.24 V | −0.92 V | −0.80 V | −1.04 V | COc1ccc(/C=N/N=C/c2ccc([N+](=O)[O-])s2)cc1 [6b, (1E,2E)-1-(4-Methoxybenzylidene)-2-[(5-nitrothiophen-2-yl)methylene]hydrazine] |  |  |  |  | 
19 |  | 0.26 V | −0.91 V | −0.78 V | −1.04 V | O=[N+]([O-])c1ccc(/C=N/N=C/c2ccc(OCc3ccccc3)cc2)o1 [7a, (1E,2E)-1-[4-(Benzyloxy)benzylidene]-2-[(5-nitrofuran-2-yl)methylene]hydrazine] | > 100 µM | low toxicity |  |  | 
20 | 0.943 | 0.26 V | −0.95 V | −0.82 V | −1.08 V | O=[N+]([O-])c1ccc(/C=N/N=C/c2ccc(O)cc2)o1 [8a, 4-{(E)-{(E)-[(5-Nitrofuran-2-yl)methylene]hydrazono}methyl}phenol] |  |  |  |  | 
21 | 1.002 | 0.24 V | −0.94 V | −0.82 V | −1.06 V | O=[N+]([O-])c1ccc(/C=N/N=C/c2ccc(O)cc2)s1 [8b, 4-(E)-(E)-[(5-Nitrothiophen-2-yl)methylene]hydrazonomethylphenol] |  | moderate toxicity | cidal |  | 
22 | 0.963 | 0.22 V | −0.95 V | −0.84 V | −1.06 V | O=[N+]([O-])c1ccc(/C=N/N=C/c2ccc([N+](=O)[O-])o2)cc1 [9a, (1E,2E)-1-(4-Nitrobenzylidene)-2-[(5-nitrofuran-2-yl)methylene]hydrazine] |  |  | cidal | cidal | 
23 | 0.951 | 0.24 V | −0.94 V | −0.82 V | −1.06 V | O=[N+]([O-])c1ccc(/C=N/N=C/c2ccc([N+](=O)[O-])s2)cc1 [9b, (1E,2E)-1-(4-Nitrobenzylidene)-2-[(5-nitrothiophen-2-yl)methylene]hydrazine] |  |  |  |  | 
